# Yeast growth tox = Inhibitors of S. cerevisiae growth, toxicity; 30,000 compounds, 0.3% hits; S. cerevisiae wild-type growth, A595 turbidity, 16 h; growth inhibition, % at 25 µM (by protocol);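 active means mutant and wild-type yeast strains alike exhibit over 30% growth inhibition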
#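 System – wild-type and eIF2Bepsilon-R284H mutant S. cerevisiae, screened separately · Measured by – absorbance at 595 nm (turbidity) · Timing – 16 h compound exposure during growth at 30 °C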
# Yeast eIF2B = eIF2B (yeast) activity modulation; S. cerevisiae eIF2B-epsilon R284H, GCN4-lacZ luminescence; inhibition, % at 25 µM (by protocol); 27,000 compounds, 0.91% hits; AID 688;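 active means mutant luminescence inhibited past about 50% while wild type luminescence and mutant growth stay under set limits, limit read from the data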
#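 material = yeast eIF2B-epsilon R284H mutant carrying GCN4–beta-galactosidase fusion | schedule = 16 h growth with compound at 30 °C, 90 min Beta-Glo step | measured by = luminescence and A595 | compound dosing = one concentration, 25 µM, 0.25% DMSO | read-out basis = % inhibition of reporter signal and growth versus controls | buffer or medium = YPD medium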
# Hits are given with their value; – = inactive; · = not tested or not shown; ! = a repeat was not active. Most compounds without a hit are left out; they make up all but 1% or so of the library.
SMILES,Yeast growth tox,Yeast eIF2B
CCC(C)Oc1cccc(OCCCCN2C(=O)NC(C)(C)C2=O)c1 (stereo not given),–,50.7
Cc1cc(C)nc(N(C#N)CCOc2ccccc2)n1,–,–
Cc1ccc(N2CC(C(=O)Nc3ccccc3C(=O)NC3CCCCC3)CC2=O)cc1C (stereo not given),–,54.0
Cc1c(N=Cc2c(O)n(Cc3ccco3)c(=O)c3ccccc23)c(=O)n(-c2ccccc2)n1C,–,51!
CCCSc1ncc(Cl)c(C(=O)Nc2ccc(S(=O)(=O)N3CC(C)OC(C)C3)cc2)n1 (stereo not given),–,·
Nc1ccc2c(c1)C(=O)C(=O)c1ccccc1-2,38.3,·
CCOc1ccc(-c2[nH]ncc2Oc2cccc(OC)c2)c(O)c1,–,–
CCS(=O)(=O)N1CCCC(C(=O)NCCN(C)Cc2ccccc2)C1 (stereo not given),–,62
CCS(=O)(=O)N1CCCC(C(=O)NCc2cccc(OC)c2)C1 (stereo not given),–,–
O=C1CC(O)(C(F)F)Oc2ccc3ccccc3c21 (stereo not given),–,53
N#Cc1cc2c(nc1SCC(=O)Nc1sc3c(c1C#N)CCC3)CCCCCC2,–,·
COc1ccc(S(=O)(=O)N2CCCCC2C(=O)O)cc1 (stereo not given),–,–
N#Cc1cccc(NC(=O)CN2NS(=O)(=O)c3ccccc3C2=O)c1,–,·
Cc1cc(=O)[nH]c(N=N/C(=N/Nc2ccc(O)cc2)c2ccccc2)n1,–,50
COc1ccc2nc(NC(=O)CCNS(=O)(=O)c3ccc4c(c3)oc(=O)n4C)sc2c1,–,–
Cc1cccc(OCc2nnc(NC(=O)c3cccs3)s2)c1,–,–
COC(=O)c1ccc(OCC(=O)c2ccccc2)cc1,–,–
CCn1c(Sc2nc(C)nc3scc(-c4cccs4)c23)n[nH]c1=O,46.2,–
Fc1cccc(-c2cc3nc(-c4ccccc4)cc(N4CCC5(CC4)OCCO5)n3n2)c1,·,–
CCCCc1c(O)nc(SCC(=O)NCCc2ccc(OC)c(OC)c2)[nH]c1=O,–,–
COC(=O)c1cc(O)c(OCc2ccccc2)c(O)c1,–,70
COc1ccc(N2C(=O)CC(Sc3nc(C)cc(C)c3C#N)C2=O)cc1 (stereo not given),·,–
COc1ccc(CNC2=CC(=O)CC(C)(C)C2)cc1,–,–
CCOc1cc(S(=O)(=O)N2CCCCC2)ccc1F,–,–
COC(=O)C1CCC(C)(C(=O)Nc2ccccc2)C1(C)C (stereo not given),–,–
SMILES,Yeast growth tox,Yeast eIF2B
COC(=O)[C@@H](NC(=O)Nc1cccc(OC)c1)C(C)C,–,·
CCOc1ccc(C(C)NC(=O)Nc2ccccc2C(=O)OC)cc1 (stereo not given),–,·
CN(C)S(=O)(=O)n1ccnc1,–,·
O=C1C(=O)c2ccc(-c3ccccc3)cc2-c2ccccc21,–,–
N/C(Cc1ccc(Cl)cc1)=N\OC(=O)c1ccccc1,71,–
O=C(NCc1ccncc1)c1ccc(Cl)c(S(=O)(=O)N2CCOCC2)c1,·,–
CCOC(=O)C1CCN(C(=O)COC(=O)COc2ccccc2OC)CC1,–,–
CC(C)CCNC(=O)C1CCCN1C(=O)NC1CCCCC1 (stereo not given),–,–
N/C(Cc1ccc([N+](=O)[O-])cc1)=N\OC(=O)c1ccc2ccccc2c1,63.9,–
CCCCOP(=O)(OCCCC)C1(NS(=O)(=O)c2ccccc2)C=CC(=O)c2ccccc21 (stereo not given),–,–
CCOc1cc(C(=O)NC(C)c2ccncc2)cc(OCC)c1OCC (stereo not given),–,·
CCOC(=O)CC1=NC(=O)CS1,–,63.9
CN1C(=O)NC2(O)C(=O)c3ccccc3C12O (stereo not given),–,·
COC(=O)c1c(C(=O)OC)c(-c2cccc(C)c2)n2c1CS(=O)(=O)C2,–,–
COCCN1CCN(c2cc(-c3ccccc3)nc3cc(-c4cccc(F)c4)nn23)CC1,73.8,·
Cc1ccc(SCc2cc(=O)[nH]c(N3CCN(Cc4ccc5c(c4)OCO5)CC3)n2)cc1,–,60
CCOc1ccc2nc(NC(NC(=O)CC)(C(=O)OC)C(F)(F)F)sc2c1 (stereo not given),–,–
CCn1c(COc2cccc(C)c2)nnc1SCC(=O)Nc1cccc(C(=O)OC)c1,–,·
CCOC(=O)c1ccc(N2C(=O)C=CC2=O)cc1,90,–
COc1ccc(NC(=O)CSc2nnc(Cc3cccn3C)n2-c2ccc(C)cc2)cc1OC,–,–
O=C(Cn1nnc(-c2ccc(Cl)cc2)n1)NC1CC2CCC1C2 (stereo not given),–,–
CN1C(=O)N(C)C2(c3ccccc3)NC(=O)NC12c1ccccc1 (stereo not given),–,53.9
CCOC(=O)C(C)c1nc2ccccc2[nH]c1=O (stereo not given),–,–
CCOC(=O)c1ccc(NS(=O)(=O)CC)cc1,–,·
Cc1c(NC(=O)CN2CC(C)OC(C)C2)c(=O)n(-c2ccccc2)n1C (stereo not given),–,–
